Measured values reported in ChEMBL document CHEMBL1158358, “Synthesis, antimicrobial and cytotoxic activities of some 5-arylidene-4-thioxo-thiazolidine-2-ones” (Eur J Med Chem, 2009).
Converted amounts (≈) assume the structure as drawn.

Columns and labels:
Type in all cases: functional
Candida albicans [1] = experiment: Antimicrobial activity against Candida albicans UFPEDA 1007 after 48 hrs by twofold serial dilution technique; details: UFPEDA 1007, 48 h
Summary of the method: (§1)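 MIC was determined by twofold serial dilution. Bacteria were tested in plates at 10⁵ CFU/plate and read after 20 h. C. albicans was tested in tubes at 10³ CFU/tube and read after 48 h. All incubations were at 35 °C. Medium plus DMSO served as the negative control.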

[2] = test system: Mycolicibacterium smegmatis; experiment: Antimicrobial activity against Mycobacterium smegmatis UFPEDA 71 at 300 ug/disk after 24 hrs by disk diffusion method; details: UFPEDA 71, 24 h, read-out: IZ
Summary of the method: (§2)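 Preliminary screen by disk diffusion. Paper disks (6 mm) holding 300 µg of compound were placed on agar plates inoculated with a standardized microbial suspension. DMSO-only disks served as negative controls. A mean inhibition zone below 7 mm was scored as no sensitivity. Values are means, n = 3.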

NCI-H292 [3] = experiment: Cytotoxicity against human NCI-H292 cells at 5 ug/mL after 72 hrs by MTT assay; details: NCI-H292, 72 h, read-out: GI
Summary of the method: (§3)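 MTT antiproliferative assay. Cells were diluted to 10⁵ cells/mL in 96-well plates and preincubated for 24 h at 37 °C in humid 5% CO₂. Compounds or vincristine (reference) were then added. Formazan was dissolved and OD read at 540 nm, compared with medium-only control cells. Run in triplicate.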

HEp-2 [4] = experiment: Cytotoxicity against human Hep2 cells at 2.5 ug/mL after 72 hrs by MTT assay; details: HEp-2, 72 h, read-out: GI; summary of the method: as §3
Staphylococcus aureus [5] = experiment: Antimicrobial activity against multidrug-resistant Staphylococcus aureus H.C. 21141 isolate after 20 hrs by twofold serial dilution technique; details: H.C. 21141, 20 h
Summary of the method: (§4)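 Twofold serial dilution MIC in agar plates against Gram-positive strains and multidrug-resistant clinical isolates. Inoculum applied was 10⁵ CFU/plate. Plates with culture medium plus DMSO served as negative control. MIC was read after incubation at 35 °C for 20 h.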

NCI-H292 [6] = experiment: Cytotoxicity against human NCI-H292 cells at 1.25 ug/mL after 72 hrs by MTT assay; details: NCI-H292, 72 h, read-out: GI; summary of the method: as §3
NCI-H292 [7] = experiment: Cytotoxicity against human NCI-H292 cells at 10 ug/mL after 72 hrs by MTT assay; details: NCI-H292, 72 h, read-out: GI; summary of the method: as §3
Staphylococcus aureus [8] = experiment: Antimicrobial activity against Staphylococcus aureus UFPEDA 01 after 20 hrs by twofold serial dilution technique; details: UFPEDA 01, 20 h; summary of the method: as §4
HEp-2 [9] = experiment: Cytotoxicity against human Hep2 cells at 5 ug/mL after 72 hrs by MTT assay; details: HEp-2, 72 h, read-out: GI; summary of the method: as §3
Micrococcus luteus [10] = experiment: Antimicrobial activity against Micrococcus luteus UFPEDA 06 after 20 hrs by twofold serial dilution technique; details: UFPEDA 06, 20 h; summary of the method: as §1
Staphylococcus aureus [11] = experiment: Antimicrobial activity against multidrug-resistant Staphylococcus aureus H.C. 20794 isolate after 20 hrs by twofold serial dilution technique; details: H.C. 20794, 20 h; summary of the method: as §4
NCI-H292 [12] = experiment: Cytotoxicity against human NCI-H292 cells at 2.5 ug/mL after 72 hrs by MTT assay; details: NCI-H292, 72 h, read-out: GI; summary of the method: as §3
Staphylococcus [13] = experiment: Antimicrobial activity against coagulase-negative Staphylococcus H.A.M. 278 isolate after 20 hrs by twofold serial dilution technique; details: H.A.M. 278, 20 h; summary of the method: as §1
Bacillus subtilis [14] = experiment: Antimicrobial activity against Bacillus subtilis UFPEDA 16 at 300 ug/disk after 24 hrs by disk diffusion method; details: UFPEDA 16, 24 h, read-out: IZ; summary of the method: as §2
Staphylococcus aureus [15] = experiment: Antimicrobial activity against Staphylococcus aureus UFPEDA 01 at 300 ug/disk after 24 hrs by disk diffusion method; details: UFPEDA 01, 24 h, read-out: IZ; summary of the method: as §2
Staphylococcus aureus [16] = experiment: Antimicrobial activity against multidrug-resistant Staphylococcus aureus H.C. 20981 isolate after 20 hrs by twofold serial dilution technique; details: H.C. 20981, 20 h; summary of the method: as §4
Enterococcus faecalis [17] = experiment: Antimicrobial activity against multidrug-resistant Enterococcus faecalis H.C. 24708 isolate after 20 hrs by twofold serial dilution technique; details: H.C. 24708, 20 h; summary of the method: as §4
Pseudomonas aeruginosa = experiment: Antimicrobial activity against Pseudomonas aeruginosa UFPEDA 39 at 300 ug/disk after 24 hrs by disk diffusion method; details: UFPEDA 39, 24 h, read-out: IZ; summary of the method: as §2
HEp-2 [18] = experiment: Cytotoxicity against human Hep2 cells at 10 ug/mL after 72 hrs by MTT assay; details: HEp-2, 72 h, read-out: GI; summary of the method: as §3
Enterococcus faecalis [19] = experiment: Antimicrobial activity against multidrug-resistant Enterococcus faecalis H.C. 21944 isolate after 20 hrs by twofold serial dilution technique; details: H.C. 21944, 20 h; summary of the method: as §4
[20] = test system: Mycolicibacterium smegmatis; experiment: Antimicrobial activity against Mycobacterium smegmatis UFPEDA 71 after 20 hrs by twofold serial dilution technique; details: UFPEDA 71, 20 h; summary of the method: as §1
Micrococcus luteus [21] = experiment: Antimicrobial activity against Micrococcus luteus UFPEDA 06 at 300 ug/disk after 24 hrs by disk diffusion method; details: UFPEDA 06, 24 h, read-out: IZ; summary of the method: as §2
Enterococcus faecalis [22] = experiment: Antimicrobial activity against Enterococcus faecalis UFPEDA 138 after 20 hrs by twofold serial dilution technique; details: UFPEDA 138, 20 h; summary of the method: as §1
Serratia marcescens = experiment: Antimicrobial activity against Serratia marcescens UFPEDA 398 at 300 ug/disk after 24 hrs by disk diffusion method; details: UFPEDA 398, 24 h, read-out: IZ; summary of the method: as §2
Enterococcus faecalis [23] = experiment: Antimicrobial activity against multidrug-resistant Enterococcus faecalis H.C. 21752 isolate after 20 hrs by twofold serial dilution technique; details: H.C. 21752, 20 h; summary of the method: as §4
Staphylococcus aureus [24] = experiment: Antimicrobial activity against multidrug-resistant Staphylococcus aureus H.C. 21036 isolate after 20 hrs by twofold serial dilution technique; details: H.C. 21036, 20 h; summary of the method: as §4
Staphylococcus aureus [25] = experiment: Antimicrobial activity against multidrug-resistant Staphylococcus aureus H.C. 20489 isolate after 20 hrs by twofold serial dilution technique; details: H.C. 20489, 20 h; summary of the method: as §4
Enterococcus faecalis [26] = experiment: Antimicrobial activity against Enterococcus faecalis UFPEDA 138 at 300 ug/disk after 24 hrs by disk diffusion method; details: UFPEDA 138, 24 h, read-out: IZ; summary of the method: as §2
Candida albicans [27] = experiment: Antimicrobial activity against Candida albicans UFPEDA 1007 at 300 ug/disk after 48 hrs by disk diffusion method; details: UFPEDA 1007, 48 h, read-out: IZ; summary of the method: as §2
Bacillus subtilis [28] = experiment: Antimicrobial activity against Bacillus subtilis UFPEDA 16 after 20 hrs by twofold serial dilution technique; details: UFPEDA 16, 20 h; summary of the method: as §1
Enterococcus faecalis [29] = experiment: Antimicrobial activity against multidrug-resistant Enterococcus faecalis H.C. 24962 isolate after 20 hrs by twofold serial dilution technique; details: H.C. 24962, 20 h; summary of the method: as §4
Escherichia coli = experiment: Antimicrobial activity against Escherichia coli UFPEDA 224 at 300 ug/disk after 24 hrs by disk diffusion method; details: UFPEDA 224, 24 h, read-out: IZ; summary of the method: as §2
Staphylococcus aureus [30] = experiment: Antimicrobial activity against multidrug-resistant Staphylococcus aureus H.C. 20905 isolate after 20 hrs by twofold serial dilution technique; details: H.C. 20905, 20 h; summary of the method: as §4
HEp-2 [31] = experiment: Cytotoxicity against human Hep2 cells at 1.25 ug/mL after 72 hrs by MTT assay; details: HEp-2, 72 h, read-out: GI; summary of the method: as §3
Staphylococcus [32] = experiment: Antimicrobial activity against coagulase-negative Staphylococcus H.A.M. 338 isolate after 20 hrs by twofold serial dilution technique; details: H.A.M. 338, 20 h; summary of the method: as §1

Compound | MIC (Candida albicans [1]) | zone of inhibition at 300 µg/disc [2] | inhibition of growth at 5 µg/mL (NCI-H292 [3]) | inhibition of growth at 2.5 µg/mL (HEp-2 [4]) | MIC (Staphylococcus aureus [5]) | inhibition of growth at 1.25 µg/mL (NCI-H292 [6]) | inhibition of growth at 10 µg/mL (NCI-H292 [7]) | MIC (Staphylococcus aureus [8]) | inhibition of growth at 5 µg/mL (HEp-2 [9]) | MIC (Micrococcus luteus [10]) | MIC (Staphylococcus aureus [11]) | inhibition of growth at 2.5 µg/mL (NCI-H292 [12]) | MIC (Staphylococcus [13]) | zone of inhibition at 300 µg/disc (Bacillus subtilis [14]) | zone of inhibition at 300 µg/disc (Staphylococcus aureus [15]) | MIC (Staphylococcus aureus [16]) | MIC (Enterococcus faecalis [17]) | zone of inhibition at 300 µg/disc (Pseudomonas aeruginosa) | inhibition of growth at 10 µg/mL (HEp-2 [18]) | MIC (Enterococcus faecalis [19]) | further results
O=C1NC(=S)/C(=C/c2cccc(Cl)c2)S1 | 32 µg/mL (≈ 125 µM) | 24 mm | 21.6% | 5.44% | 8 µg/mL (≈ 31.3 µM) | 3.35% | 30.9% | 2 µg/mL (≈ 7.82 µM) | 17.6% | 8 µg/mL (≈ 31.3 µM) | 2 µg/mL (≈ 7.82 µM) | 11.2% | 16 µg/mL (≈ 62.6 µM) | 25 mm | 31 mm | 2 µg/mL (≈ 7.82 µM) | 4 µg/mL (≈ 15.6 µM) | < 7 mm | 18.8% | 4 µg/mL (≈ 15.6 µM) | MIC [20]: 16 µg/mL (≈ 62.6 µM); zone of inhibition at 300 µg/disc (Micrococcus luteus [21]): 29 mm; MIC (Enterococcus faecalis [22]): 8 µg/mL (≈ 31.3 µM); zone of inhibition at 300 µg/disc (Serratia marcescens): < 7 mm; MIC (Enterococcus faecalis [23]): 4 µg/mL (≈ 15.6 µM); MIC (Staphylococcus aureus [24]): 2 µg/mL (≈ 7.82 µM); MIC (Staphylococcus aureus [25]): 2 µg/mL (≈ 7.82 µM); zone of inhibition at 300 µg/disc (Enterococcus faecalis [26]): 22 mm; zone of inhibition at 300 µg/disc (Candida albicans [27]): 13 mm; MIC (Bacillus subtilis [28]): 8 µg/mL (≈ 31.3 µM); MIC (Enterococcus faecalis [29]): 4 µg/mL (≈ 15.6 µM); zone of inhibition at 300 µg/disc (Escherichia coli): < 7 mm; MIC (Staphylococcus aureus [30]): 2 µg/mL (≈ 7.82 µM); inhibition of growth at 1.25 µg/mL (HEp-2 [31]): -0.36%; MIC (Staphylococcus [32]): 2 µg/mL (≈ 7.82 µM)
O=C1NC(=S)/C(=C/c2ccc(Br)cc2)S1 | 32 µg/mL (≈ 107 µM) | 17 mm | 16.6% | -0.36% | 4 µg/mL (≈ 13.3 µM) | 1.1% | 36.5% | 4 µg/mL (≈ 13.3 µM) | 15.4% | 8 µg/mL (≈ 26.6 µM) | 2 µg/mL (≈ 6.66 µM) | 1.19% | 4 µg/mL (≈ 13.3 µM) | 18 mm | 23 mm | 4 µg/mL (≈ 13.3 µM) | 8 µg/mL (≈ 26.6 µM) | < 7 mm | 18.2% | 8 µg/mL (≈ 26.6 µM) | MIC [20]: 4 µg/mL (≈ 13.3 µM); zone of inhibition at 300 µg/disc (Micrococcus luteus [21]): 21 mm; MIC (Enterococcus faecalis [22]): 16 µg/mL (≈ 53.3 µM); zone of inhibition at 300 µg/disc (Serratia marcescens): < 7 mm; MIC (Enterococcus faecalis [23]): 8 µg/mL (≈ 26.6 µM); MIC (Staphylococcus aureus [24]): 4 µg/mL (≈ 13.3 µM); MIC (Staphylococcus aureus [25]): 4 µg/mL (≈ 13.3 µM); zone of inhibition at 300 µg/disc (Enterococcus faecalis [26]): 17 mm; zone of inhibition at 300 µg/disc (Candida albicans [27]): 15 mm; MIC (Bacillus subtilis [28]): 2 µg/mL (≈ 6.66 µM); MIC (Enterococcus faecalis [29]): 8 µg/mL (≈ 26.6 µM); zone of inhibition at 300 µg/disc (Escherichia coli): < 7 mm; MIC (Staphylococcus aureus [30]): 4 µg/mL (≈ 13.3 µM); inhibition of growth at 1.25 µg/mL (HEp-2 [31]): -3.16%; MIC (Staphylococcus [32]): 4 µg/mL (≈ 13.3 µM)
